Screening data: PubChem, several laboratories
Ecoli tolC – growth inhibitors of E. coli BW25113 tolC mutant. growth inhibition, % at 10 µM (by protocol). OD615. hit rate 2.2% among 65,000. AID 573;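 active = growth inhibition at or above a cutoff equal to the mean over every tested compound plus 3 SD, cut at about 60% in these data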;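 also: growth measured after 20 h incubation at 37 °C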
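Test system: tolC-deleted E. coli BW25113 | Medium: LB with kanamycin 50 µg/mL | Compound dosing: Single concentration, 10 µM final per compound | Schedule: 37 °C, 20 h exposure | Measured by: OD at 615 nm | Evaluation: Percent growth inhibition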
PostGolgi yeast – growth inhibition of a yeast mutant, post-Golgi transport screen; hit rate 0.9% among 98,000; AID 739; post-Golgi transport phenotypic cell assay; inhibition, % at 10 µM;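 also: yeast cells grown in 1536-well plates; yeast grown about 18 h at 30C before absorbance read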
PostGolgi ctrl – growth of the yeast control strain, post-Golgi counter-screen; efflux-deficient yeast background strain, growth absorbance A615, 16 h; hit rate 5% among 98,000; inhibition, % at 10 µM
E coli WT exp – growth inhibitors of E. coli BW25113 wild type. OD600 absorbance. hit rate 0.15% among 98,000. growth inhibition, % at 100 µM;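 active = growth inhibition above about 50% at one test dose, limit read from the data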;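 also: growth measured after 20 h incubation at 37 °C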
PLAP act – human PLAP activation; purified PLAP enzyme, luminescent substrate read-out; stronger effect = higher value; activation fold at 20 µM; hit rate 1.2% among 96,000; in the data active = activation fold above about 2
Target sequence (P05187 whole entry, looked up): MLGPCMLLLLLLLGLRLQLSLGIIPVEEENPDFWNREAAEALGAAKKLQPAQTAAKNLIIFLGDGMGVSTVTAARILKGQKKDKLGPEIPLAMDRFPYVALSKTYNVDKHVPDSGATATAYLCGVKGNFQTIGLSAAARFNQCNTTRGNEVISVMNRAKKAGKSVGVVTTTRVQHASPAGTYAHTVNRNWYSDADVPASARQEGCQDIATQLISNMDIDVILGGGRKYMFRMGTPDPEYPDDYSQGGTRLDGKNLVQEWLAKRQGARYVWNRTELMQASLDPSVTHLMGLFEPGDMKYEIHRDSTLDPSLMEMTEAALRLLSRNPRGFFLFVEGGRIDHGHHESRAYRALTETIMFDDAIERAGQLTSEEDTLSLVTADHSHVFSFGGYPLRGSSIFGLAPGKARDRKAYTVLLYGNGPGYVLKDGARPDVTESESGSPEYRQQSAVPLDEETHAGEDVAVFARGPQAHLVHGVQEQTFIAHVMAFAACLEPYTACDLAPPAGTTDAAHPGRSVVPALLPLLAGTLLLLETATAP
HePTP inh – human HePTP phosphatase inhibition | AID 521 | hit rate 0.64% among 110,000 | inhibition, % at 20 µM | recombinant HePTP phosphatase activity, OD absorbance; in the data active = inhibition above about 50%;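 also: plate controls were vehicle for no effect and reference inhibitor for full effect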
* hit, by the source's call. In the library only some 5.4% were active in any assay of this set; here they are far more common. Rule as the data show it, unless noted: active = inhibition above about 30%; inactive = the rest.

CCOc1cccc(-c2nnc3sc(C4CCCCC4)nn23)c1 was read as Ecoli tolC 17, PostGolgi yeast -3, PostGolgi ctrl 33*, E coli WT exp -13, PLAP act 1.1 and HePTP inh 6.
Screening CCCNC(=O)C(C)n1c2ccccc2c2nc(=O)cc(C)n21 (stereo not drawn) returned PostGolgi yeast 5, PostGolgi ctrl 33*, E coli WT exp -2 and PLAP act 0.7.
Screening O=C(CCCOc1ccc(Cl)cc1Cl)Nc1nc(-c2ccc([N+](=O)[O-])cc2)cs1 returned HePTP inh -14.
`Cc1ccc(N2C(=O)/C(=C\c3ccco3)SC2=S)cc1` gave PostGolgi yeast -6, PostGolgi ctrl 32*, E coli WT exp -8 and PLAP act 1.
Screening COc1cc(C2C(C#N)=C(N)OC3=C2C(=O)CC(C)(C)C3)ccc1OC(=O)N1CCOCC1 (stereo not drawn) returned Ecoli tolC -8, PostGolgi yeast 0, PostGolgi ctrl 33*, E coli WT exp 2, PLAP act 1.3 and HePTP inh -6.
O=C(c1ccco1)N(CCC(c1ccccc1)c1ccco1)Cc1ccc(F)cc1 (stereo not drawn) was read as PostGolgi yeast -5, PostGolgi ctrl 40*, E coli WT exp -21 and PLAP act 1.1.
`O=C1N=c2ccccc2=C1c1sc(Nc2cccc(O)c2)nc1O` gave HePTP inh -9.
For N#Cc1c(NC(=O)CSc2nnc(-c3ccccc3O)n2-c2ccccc2)sc2c1CCCC2 the results were Ecoli tolC 14, PostGolgi yeast 24, PostGolgi ctrl 40*, E coli WT exp -5, PLAP act 1.9 and HePTP inh 8.
`COc1ccccc1C(=O)Nc1cc(Cl)ccc1O` gave Ecoli tolC 9, PostGolgi yeast -4, PostGolgi ctrl -3, E coli WT exp -11, PLAP act 1 and HePTP inh 6.
`Cc1ccc(N=Nc2c(=O)[nH]n3c(=O)cc(C)[nH]c23)cc1` gave PostGolgi yeast -1, PostGolgi ctrl 4, E coli WT exp -13 and PLAP act 2.1*.
Screening Cc1c(NS(=O)(=O)c2ccccc2)c(=O)n(-c2ccccc2)n1C returned PostGolgi yeast 8, PostGolgi ctrl 0, E coli WT exp 0 and PLAP act 1.
Screening COc1cc(SC#N)ccc1N=Cc1c(C)[nH]n(-c2ccc(Cl)cc2)c1=O returned PostGolgi yeast 10, PostGolgi ctrl 32*, E coli WT exp -7 and PLAP act 1.2.
`COc1ccc(-n2ncc3c(NCC4CCCO4)ncnc32)cc1` (stereo not drawn) gave PostGolgi yeast -15, PostGolgi ctrl 3, E coli WT exp 3 and PLAP act 0.9.
`O=C1CC(c2cccc(Cl)c2)c2cc3c(cc2N1)CCC3` (stereo not drawn) gave PostGolgi yeast 1, PostGolgi ctrl 89*, E coli WT exp 2 and PLAP act 0.9.
For Cc1nc(NS(=O)(=O)c2cccs2)c2c3c(sc2n1)CCC3 the results were Ecoli tolC 20, PostGolgi yeast -3, PostGolgi ctrl 29, E coli WT exp -3, PLAP act 1.5 and HePTP inh 1.
Screening CCCOC(=O)c1ccc(NC(=O)OC)cc1 returned HePTP inh 2.
For COc1ccc(NC(=O)CSc2ncn[nH]2)c([N+](=O)[O-])c1 the results were PostGolgi yeast 2, PostGolgi ctrl 1, E coli WT exp 9 and PLAP act 1.
For CCC(C)C(NCc1cccc(C)c1)C(=O)O (stereo not drawn) the results were Ecoli tolC -6 and HePTP inh 9.
CCc1cc(N2CCOCC2)cc2c1[nH]c1ccccc12 was read as Ecoli tolC -13, PostGolgi yeast -11, PostGolgi ctrl 36*, E coli WT exp -1, PLAP act 0.9 and HePTP inh -3.
For C=C(C)COc1ccc2c(C)c(CC(=O)OC)c(=O)oc2c1C the results were Ecoli tolC 50, PostGolgi yeast 104*, PostGolgi ctrl 109*, E coli WT exp -3, PLAP act 0.9 and HePTP inh -3.
Screening CCCSc1nc(SCC(=O)NCc2ccccc2)c2c3c(sc2n1)COC(C)(C)C3 returned PostGolgi yeast -14, PostGolgi ctrl -6, E coli WT exp -1 and PLAP act 1.
`COc1ccc(Nc2nc(N3CCCCC3)c3ccccc3n2)cc1` gave PostGolgi yeast 59*, PostGolgi ctrl 86*, E coli WT exp 1 and PLAP act 1.1.
`CCOc1ccccc1/C=C1/C(=O)NN(c2ccc(C)c(Cl)c2)C1=O` gave HePTP inh 69*.
`Cc1ccc(C(=O)CCNc2ccccc2)cc1` gave HePTP inh -11.
`C=CCOC(=O)C(C#N)c1nc2ccccc2nc1N1CCCC1` (stereo not drawn) gave Ecoli tolC 96*, PostGolgi yeast 0, PostGolgi ctrl 10, E coli WT exp 4, PLAP act 1.2 and HePTP inh -5.
For COc1ccccc1-n1c(SCC(=O)Nc2ccccc2C)nc(O)cc1=O the results were Ecoli tolC -6, PostGolgi yeast 8, PostGolgi ctrl 37*, E coli WT exp -2, PLAP act 1.4 and HePTP inh 4.
`COC(=O)C1=C(C)N(C)C(=O)NC1c1cc(Cl)cc(Cl)c1OC` (stereo not drawn) gave Ecoli tolC 17, PostGolgi yeast -7, PostGolgi ctrl 4, E coli WT exp 8, PLAP act 1.1 and HePTP inh 8.
For CC1CCCCN1c1nnc(NC(=O)c2cc(-c3ccc(Br)cc3)on2)s1 (stereo not drawn) the results were PostGolgi yeast 3, PostGolgi ctrl 46*, E coli WT exp -15 and PLAP act 1.3.
CC(/C=N/n1cnnc1)=C\c1ccco1 was read as Ecoli tolC -13, PostGolgi yeast 8, PostGolgi ctrl 12, E coli WT exp 3 and HePTP inh 3.
For Cc1ccc(-n2c(O)c(C=Nc3ccc4c(c3)OCO4)c3ccccc3c2=O)cc1C the results were PostGolgi yeast 1, PostGolgi ctrl 7, E coli WT exp -5 and PLAP act 1.2.
COc1cc(OC)cc(C(=O)N(Cc2nc(-c3cccc(C)c3)no2)C(C)C)c1 was read as Ecoli tolC 67*, PostGolgi yeast -5, PostGolgi ctrl 10, E coli WT exp -10, PLAP act 1.5 and HePTP inh -1.
`Cc1cccc(Nc2nnc(-c3ccc(C(=O)NCCO)cc3)c3ccccc23)c1` gave HePTP inh 4.
Screening CC(C)(C)c1ccc(OCCON2C(=O)CCC2=O)c(Cl)c1 returned PostGolgi yeast -2, PostGolgi ctrl 33*, E coli WT exp -7 and PLAP act 1.
